Screening results deposited in PubChem BioAssay by several laboratories.
Insulin prom inh – TRM-6 insulin promoter activity inhibition; TRM-6 cells (human fetal islet line), insulin promoter-eGFP reporter, imaging; reporter expression induced with tamoxifen; inhibition, % at 2 µM; actives 0.9% (n = 130,000);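 active = inhibition above the mean plus 3 SD, with well images judged a real hit on visual review, cut at about 60% in these data, passing the limit was not always enough; inconclusive = inhibition over the cutoff but images rejected on review; inactive = inhibition not above the cutoff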
bCat nuc transl – alters nuclear translocation of beta-catenin in HeLa cells. nuclear translocation activity, % at 5 µM. AID 1665. actives 0.3% (n = 190,000). immunofluorescence imaging;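 active = nuclear translocation activity above 50% at 5 µM, with a well cell count of 50 or more; inconclusive = wells under 50 cells across six images, flagged as toxic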;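 note: per-cell ratio of nuclear to cytoplasmic median beta-catenin stain intensity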
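System: Human HeLa cells, endogenous beta-catenin | Compound dosing: 5 µM primary, 0.02–20 µM confirmation | Timing: 24 h compound exposure at 37°C, 5% CO2 | Measured by: Fluorescence imaging of beta-catenin antibody stain plus DAPI | Read-out basis: % activation of per-cell nuclear versus cytoplasmic median beta-catenin signal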
MT stabilizer – microtubule stabilization, imaging screen; HeLa tubulin immunostaining HCS, 24 h; share of cells brighter than vehicle mean+2SD; % tubulin-high responders, % at 10 µM; actives 0.83% (n = 200,000);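 active = plate Z-score above 3 for both tubulin-high and condensed-nucleus cell shares, with cell loss under 80%, at 10 µM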;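 note: anti alpha tubulin signal scored within the nucleus-defined area of each cell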
ROMK primary – modulates human ROMK potassium channel activity. actives 2% (n = 130,000). B-score at 10 µM. Tet-inducible ROMK, thallium flux fluorescence; actives lie on both sides. AID 1918. P48048;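 active = signal ratio slope over the read window, or its plate-corrected B-score, at least 3 SD from the plate mean, either direction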;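 note: B-score of the F/F0 ratio slope over 7 to 12 s after thallium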
Target sequence (P48048 whole entry, looked up): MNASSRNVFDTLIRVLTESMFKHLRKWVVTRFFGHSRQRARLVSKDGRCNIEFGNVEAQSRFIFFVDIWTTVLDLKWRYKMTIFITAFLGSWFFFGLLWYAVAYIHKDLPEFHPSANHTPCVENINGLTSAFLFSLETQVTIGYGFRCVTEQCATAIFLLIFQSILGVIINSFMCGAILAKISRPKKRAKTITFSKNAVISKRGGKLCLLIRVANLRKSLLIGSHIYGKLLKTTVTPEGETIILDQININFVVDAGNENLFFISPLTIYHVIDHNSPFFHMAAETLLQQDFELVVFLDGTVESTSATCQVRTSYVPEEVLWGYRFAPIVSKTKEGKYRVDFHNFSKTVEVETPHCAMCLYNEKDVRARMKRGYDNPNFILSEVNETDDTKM
HSV augment – increases HSV replication in cells. HSV replication augmentation in cells, fold increase. maximum fold increase. actives 0.005% (n = 220,000); in the data active = maximum fold increase above about 1.5; inconclusive = no clear call, values can overlap the other calls; tested in PC3 cells
ROMK hit retest – human ROMK channel modulation, retest confirmation; shares compounds with ROMK primary; ROMK thallium flux, fluorescence ratio; hits give low values; normalized thallium flux (F/F0 slope) at 10 µM; actives 54% (n = 3,000); AID 1917;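 active = Flux at 10 µM at least 3 SD below or above vehicle control mean in one or both replicates; inconclusive = no clear call, values can overlap the other calls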
Large screens that a line does not name were inactive (follow-up assays come after a bar, where shown). Only some compounds are listed: those with a hit (about 2.4% of all), similar ones and a draw of the others.

Cc1ccc(NC(=O)CS(=O)CC(=O)N(c2ccc(C)cc2)C(C)C(=O)NC2CCCCC2)cc1 (stereo unspecified)	none (no result: ROMK primary)
CCOc1cc(S(=O)(=O)NCc2ccco2)c(OCC)cc1-n1cnnn1	none
CC(C)c1nnc(NC(=O)c2cccc(NC(=O)C(F)(F)F)c2)s1	none (no result: Insulin prom inh)
COc1ccc(C2(CNS(=O)(=O)c3ccccc3)CCOCC2)cc1	none (no result: Insulin prom inh)
CCOCCCNC(=O)/C(C#N)=C/c1ccc(Cl)c([N+](=O)[O-])c1	ROMK primary -4.2 (no result: Insulin prom inh) | ROMK hit retest 0.033
Cc1ccc([C@@H]2C3COCC=C3C(C#N)=C(N)C2(C#N)C#N)o1 (stereo partly specified)	ROMK primary -4.5 (no result: Insulin prom inh) | ROMK hit retest 0.046
O=C(Nc1ccc(C2SCCS2)cc1)c1ccccc1	none (no result: Insulin prom inh, MT stabilizer)
CCOC(=O)N1CCC(NC(=O)c2cc(C(=O)Nc3ccc(OC)c(OC)c3)ccc2CO)CC1	none (no result: Insulin prom inh)
COC(=O)c1ccc(/C=N/NC(=S)NCCN2CCOCC2)cc1	none (no result: Insulin prom inh)
O=C(Nc1cccc(S(=O)(=O)N2CCCCC2)c1)c1ccc2c(=O)n3c(nc2c1)CCCCC3	none (no result: Insulin prom inh, ROMK primary) | ROMK hit retest 0.064
CCOC(=O)C1=C(CC)Nc2ccccc2N=C1NC(=O)c1oc2ccccc2c1C	none (no result: ROMK primary)
COc1ccc(OC)c(CN2CCN(Cc3cccc4ccccc34)CC2)c1	ROMK primary -3.9 (no result: Insulin prom inh) | ROMK hit retest 0.05
CCOC(=O)/C=c1\s/c(=C\c2ccc3cc(OC)ccc3c2)c(=O)n1CC(=O)NCc1ccc2c(c1)OCO2	ROMK primary -6 | ROMK hit retest 0.046
CCOC(=O)c1ccc(NC2=CC(=O)CC(c3ccco3)C2)cc1 (stereo unspecified)	none (no result: Insulin prom inh)
Cc1ccc(C(=O)NC2CCS(=O)(=O)C2)cc1S(=O)(=O)N1CCCCCC1 (stereo unspecified)	none (no result: Insulin prom inh, ROMK primary)
CCOC(=O)CSC1=C(C#N)C(c2ccccc2OCC)C(C#N)C(=O)N1 (stereo unspecified)	ROMK primary 3.2 (no result: Insulin prom inh) | ROMK hit retest inactive
Cc1ccc(C2(CCNS(=O)(=O)c3ccc(C)cc3)CCOC(C(C)C)C2)cc1 (stereo unspecified)	none (no result: Insulin prom inh, ROMK primary) | ROMK hit retest 0.061
CC(C)NC(=O)c1onc(CSc2ccc(C(C)C)cc2)c1C(=O)O	none (no result: ROMK primary)
O=C(CNS(=O)(=O)c1ccc(Br)s1)NC1CCCc2ccccc21 (stereo unspecified)	ROMK primary -3.8 | ROMK hit retest 0.067
O=S(=O)(c1ccc(F)cc1)c1snnc1-c1ccccc1	none (no result: Insulin prom inh)
CC(C)C1CC(CCNCc2ccc(N(C)C)cc2)(c2ccccc2)CCO1 (stereo unspecified)	none (no result: Insulin prom inh, ROMK primary) | ROMK hit retest 0.048
CCOC(=O)c1cnc(-n2nc(C)cc2C)nc1NC1CCCCC1	ROMK primary -4.68 | ROMK hit retest 0.0563
CCOc1ccc(NC2OCC(O)C(O)C2O)c([N+](=O)[O-])c1 (stereo unspecified)	ROMK primary -8.9 (no result: Insulin prom inh) | ROMK hit retest inactive
CN1/C(=C/C=C(C#N)C#N)C=Cc2ccccc21	none (no result: Insulin prom inh, MT stabilizer, ROMK primary) | ROMK hit retest 0.047
CCc1nnc(NC(=O)CSc2nnc(COc3ccccc3)n2-c2ccc(C)cc2)s1	none
CCN(CC)S(=O)(=O)c1ccc(C(=O)Oc2cc(C)[nH]c(=O)c2[N+](=O)[O-])cc1	none
CN(C)CC/C=C1\c2ccccc2COc2ccccc21	none (no result: ROMK primary)
CCOc1ccc2cc(/C=C/C(=O)c3ccco3)c(Cl)nc2c1	none (no result: HSV augment)
COc1ccc2nc(-c3ccccc3)[nH]c2c1	none
CC(NCCC(c1ccccc1)c1ccccc1)c1ccccc1 (stereo unspecified)	ROMK primary -6.2 (no result: bCat nuc transl) | ROMK hit retest 0.046
COC(=O)NNC(=S)Nc1ccc(Br)cc1	none (no result: Insulin prom inh)
CCCCC1CC(CSC(=N)N)OC1=O (stereo unspecified)	none (no result: ROMK primary)
COc1ccc(C(=O)/C=C/C(=O)N(Cc2ccccc2OC)C(C(=O)NC2CCCCC2)c2ccncc2)c(O)c1 (stereo unspecified)	ROMK primary -3.7 | ROMK hit retest 0.066
Clc1ncnc2scc(-c3ccc(Br)cc3)c12	none
O=C(Nc1ccc(Br)cc1)C1CCCN1S(=O)(=O)c1cccs1 (stereo unspecified)	ROMK primary -3.34 (no result: bCat nuc transl) | ROMK hit retest 0.0609
CC(C)c1cc(=O)oc2c3c4c(cc12)CCCN4CCC3	HSV augment inconclusive (no result: Insulin prom inh, ROMK primary) | ROMK hit retest 0.054
CC1=NN(c2ccccc2)C(=O)/C1=C\C=C1/N(C)c2ccccc2C1(C)C	none (no result: Insulin prom inh, ROMK primary) | ROMK hit retest inactive
CCc1ccc(NC(=O)c2ccc3c(=O)n4c(nc3c2)CCCCC4)cc1	none (no result: Insulin prom inh, MT stabilizer, ROMK primary)
COc1cccc(NC(=O)C2CCCN(S(=O)(=O)c3cccc4cccnc34)C2)c1 (stereo unspecified)	none (no result: Insulin prom inh, ROMK primary)
CC(=O)c1cc2c(cc1NC(=O)c1cc3nc(C(C)C)cc(C(F)(F)F)n3n1)OCO2	none (no result: Insulin prom inh, ROMK primary) | ROMK hit retest inactive
CCOC(=O)c1sc(N)c(C(=O)OC)c1C	none (no result: Insulin prom inh)
Cc1ccnc(NS(=O)(=O)c2ccc(NC(=O)C3C4C=CC(C4)C3C(=O)O)cc2)n1 (stereo unspecified)	none (no result: Insulin prom inh)
CCOc1cccc(-c2nnc3n2N=C(c2cc(OC)ccc2OC)CS3)c1	MT stabilizer 29, ROMK primary 3.8 | ROMK hit retest inactive
CCc1cccc(NC(=O)CSC2=NS(=O)(=O)c3ccccc32)c1	none (no result: Insulin prom inh, ROMK primary) | ROMK hit retest 0.059
CC(CNc1ccccc1O)C(=O)O (stereo unspecified)	none (no result: bCat nuc transl, ROMK primary)
COc1cc(/C=C/C(=O)OCC(=O)c2c(N)n(C)c(=O)n(C)c2=O)ccc1OCC#N	none (no result: Insulin prom inh)
CC1CCCCN1C(=O)Cn1cc(/C=C2/C(=O)Nc3ccccc32)c2ccccc21 (stereo unspecified)	none (no result: ROMK primary) | ROMK hit retest inactive
COC(=O)c1ccc(OC(=O)c2ccc(OC)c(OC)c2)c(OC)c1	ROMK primary -3.9 | ROMK hit retest inactive
Cc1ccc(C)n1-c1ccc(-n2cnnn2)cc1	none (no result: ROMK primary) | ROMK hit retest 0.057
CC1(C)CC(Nc2ccc(C(F)(F)F)cc2[N+](=O)[O-])CC(C)(C)N1	ROMK primary -2.6 (no result: Insulin prom inh) | ROMK hit retest 0.055
COc1ccc(C(=O)Nc2cc(C(C)=O)c(C)oc2=O)cc1	none (no result: Insulin prom inh)
COc1cccc(C2CC(=O)NC(SC)=C2C#N)c1 (stereo unspecified)	none (no result: Insulin prom inh, bCat nuc transl, ROMK primary)
COc1ccc(Cl)cc1NC(=S)N(CCCN1CCOCC1)Cc1cn(C)c2ccccc12	ROMK primary -3.9 | ROMK hit retest inactive
Cc1ccc(CSCC(=O)N/N=C/c2sccc2C)cc1	none
CCOCCCNC(=O)/C(C#N)=C/c1cc(OC)c(O)c([N+](=O)[O-])c1	MT stabilizer 24, ROMK primary 3 (no result: Insulin prom inh) | ROMK hit retest inactive
